According to ChEMBL document CHEMBL3875201, “Synthesis and in vitro antiviral evaluation of 4-substituted 3,4-dihydropyrimidinones” (Bioorg Med Chem Lett, 2017):

Experiments:
[1] = Cytotoxicity against African green monkey Vero cells assessed as alterations in cell morphology by microscopic analysis; format: toxicity, cell-based; settings: chlorocebus sabaeus
Outline: (§1)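 Compound added to subconfluent cell monolayers in 96-well plates together with virus (CPE reduction assay format); after 3–5 days incubation, cultures inspected by microscopy. MCC taken as compound concentration producing minimal alterations in cell morphology.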

Human respirovirus 3 = assay: Antiviral activity against Para-influenza-3 virus infected in African green monkey Vero cells assessed as protection against virus-induced cytopathic effect measured after 3 to 5 days by microscopic analysis; format: functional, cell-based; settings: Human respirovirus 3, Vero
[2] = test system: Mammalian orthoreovirus 1; assay: Antiviral activity against Reovirus-1 infected in African green monkey Vero cells assessed as protection against virus-induced cytopathic effect measured after 3 to 5 days by microscopic analysis; format: functional, cell-based; settings: Mammalian orthoreovirus 1, Vero
Sindbis virus = assay: Antiviral activity against Sindbis virus infected in African green monkey Vero cells assessed as protection against virus-induced cytopathic effect measured after 3 to 5 days by microscopic analysis; format: functional, cell-based
Coxsackievirus B4 = assay: Antiviral activity against Coxsackie virus B4 infected in African green monkey Vero cells assessed as protection against virus-induced cytopathic effect measured after 3 to 5 days by microscopic analysis; format: functional, cell-based; settings: Enterovirus B
Punta Toro virus [3] = assay: Antiviral activity against Punta Toro virus infected in African green monkey Vero cells assessed as protection against virus-induced cytopathic effect measured after 3 to 5 days by microscopic analysis; format: functional, cell-based
Yellow fever virus = assay: Antiviral activity against Yellow fever virus infected in African green monkey Vero cells assessed as protection against virus-induced cytopathic effect measured after 3 to 5 days by microscopic analysis; format: functional, cell-based
[4] = Cytotoxicity against human HeLa cells assessed as alterations in cell morphology by microscopic analysis; format: toxicity, cell-based; outline: as §1
[5] = Cytotoxicity against MDCK cells assessed as alterations in cell morphology by microscopic analysis; format: toxicity, cell-based, Canis lupus familiaris; settings: dog; outline: as §1
[6] = Cytotoxicity against HEL cells assessed as alterations in cell morphology by microscopic analysis; format: toxicity, cell-based; settings: human; outline: as §1
[7] = Cytotoxicity against cat CRFK cells assessed as by MTS cell viability assay; format: toxicity, cell-based, Felis catus
[8] = Cytotoxicity against human MT4 cells by MTS cell viability assay; format: toxicity, cell-based
Human alphaherpesvirus 3 = assay: Antiviral activity against Varicella zoster virus infected in HEL cells assessed as protection against virus-induced cytopathic effect at 100 uM measured after 3 to 5 days by microscopic analysis; format: functional, cell-based; settings: Human alphaherpesvirus 3, HEL
Outline: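 HEL fibroblasts, subconfluent, were exposed to compound plus virus together. After 3–5 days CPE was scored microscopically as protection against virus-induced cell damage. EC50 is the concentration giving 50% protection; MCC is the concentration causing minimal morphology change by microscopy.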

Punta Toro virus [9] = assay: Potency index, ratio of Dextran sulphate EC50 to test compound EC50 for Punta Toro virus infected in African green monkey Vero cells; format: functional
Punta Toro virus [10] = assay: Potency index, ratio of mycophenolic acid EC50 to test compound EC50 for Punta Toro virus infected in African green monkey Vero cells; format: functional
Punta Toro virus [11] = assay: Potency index, ratio of ribavirin EC50 to test compound EC50 for Punta Toro virus infected in African green monkey Vero cells; format: functional
[12] = Selectivity index, ratio of MCC for African green monkey Vero cells to EC50 for Punta Toro virus infected in African green monkey Vero cells; format: toxicity, cell-based
Punta Toro virus [13] = assay: Antiviral activity against Punta Toro virus infected in African green monkey Vero cells assessed as protection against virus-induced cytopathic effect at 20 uM measured after 3 to 5 days by microscopic analysis; format: functional
Rift Valley fever virus = assay: Antiviral activity against RVFV MP-12 infected in African green monkey Vero cells assessed as protection against virus-induced cytopathic effect at 100 uM measured after 3 to 5 days by microscopic analysis; format: functional

Row | SMILES | MCC [1] | EC50 (Human respirovirus 3) | EC50 [2] | EC50 (Sindbis virus) | EC50 (Coxsackievirus B4) | EC50 (Punta Toro virus [3]) | EC50 (Yellow fever virus) | MCC [4] | MCC [5] | MCC [6] | CC50 [7] | CC50 [8] | EC50 (Human alphaherpesvirus 3) | Activity (Punta Toro virus [3]) | Ratio EC50 (Punta Toro virus [9]) | Ratio EC50 (Punta Toro virus [10]) | Ratio EC50 (Punta Toro virus [11]) | Selectivity Index [12] | Activity (Punta Toro virus [13]) | Activity (Rift Valley fever virus)
1 | CCOC(=O)C1=C(C)NC(=O)NC1/C=C/c1ccccc1 (centres undefined) | 100 µM | > 100 µM | > 100 µM | > 100 µM | > 100 µM | > 100 µM | > 100 µM | ≥ 100 µM | > 100 µM | ≥ 100 µM | > 100 µM | > 125 µM | 57 µM |  |  |  |  |  |  | 
2 | CCOC(=O)C1=C(C)NC(=O)NC1c1cccs1 (centres undefined) | > 100 µM | > 100 µM | > 100 µM | > 100 µM | > 100 µM | > 100 µM | > 100 µM | > 100 µM | > 100 µM | > 100 µM | > 100 µM | > 125 µM |  |  |  |  |  |  |  | 
3 | CCOC(=O)C1=C(C)NC(=O)NC1c1ccc(Cl)cc1 (centres undefined) |  |  |  |  |  |  |  | > 100 µM | > 100 µM | > 100 µM |  |  |  |  |  |  |  |  |  | 
4 | CCOC(=O)C1=C(C)NC(=O)NC1c1ccccc1 (centres undefined) |  | > 100 µM | > 100 µM |  |  |  |  | > 100 µM | > 100 µM |  |  |  |  |  |  |  |  |  |  | 
5 | CCOC(=O)C1=C(C)NC(=O)NC1CC(C)C (centres undefined) | > 100 µM | > 100 µM | > 100 µM | > 100 µM | > 100 µM | > 100 µM | > 100 µM | > 100 µM | > 100 µM | > 100 µM | > 100 µM | > 125 µM |  |  |  |  |  |  |  | 
6 | CCOC(=O)C1=C(C)NC(=O)NC1c1ccc(O)cc1 (centres undefined) | > 100 µM | > 100 µM | > 100 µM | > 100 µM | > 100 µM | > 100 µM | > 100 µM | > 100 µM | > 100 µM | > 100 µM | > 100 µM | > 125 µM |  |  |  |  |  |  |  | 
7 | NC(=O)c1ncn([C@@H]2O[C@H](CO)[C@@H](O)[C@H]2O)n1 [RIBAVIRIN] | > 250 µM | 112 µM | > 250 µM | > 250 µM | > 250 µM | 50 µM |  |  |  |  |  |  |  |  |  |  |  |  |  | 
8 | CCOC(=O)C1=C(C)NC(=O)NC1c1ccc(Br)cc1 (centres undefined) |  |  |  |  |  |  |  | > 100 µM | > 100 µM | > 100 µM |  |  |  |  |  |  |  |  |  | 
9 | CCCCCCCCCCCC1NC(=O)NC(C)=C1C(=O)OCC (centres undefined) | ≥ 100 µM | > 100 µM | > 100 µM | > 100 µM | > 100 µM | 3 µM | > 100 µM | > 100 µM | > 100 µM | 100 µM | > 100 µM | 50 µM |  | Dose-dependent effect | 7 | 7 | 17 | >= 33 | 81% | 40 - 50%
10 | CCOC(=O)C1=C(C)NC(=O)NC1 | > 100 µM | > 100 µM | > 100 µM | > 100 µM | > 100 µM | > 100 µM | > 100 µM | > 100 µM | > 100 µM | > 100 µM | > 100 µM | > 125 µM |  |  |  |  |  |  |  | 
11 | CCOC(=O)C1=C(C)NC(=O)NC1C (centres undefined) | > 100 µM | > 100 µM | > 100 µM | > 100 µM | > 100 µM | > 100 µM | > 100 µM | > 100 µM | > 100 µM | > 100 µM | > 100 µM | > 125 µM |  |  |  |  |  |  |  | 
12 | CCOC(=O)C1C2NC(=O)NC1(C)Oc1ccccc12 (centres undefined) | > 100 µM | > 100 µM | > 100 µM | > 100 µM | > 100 µM | > 100 µM | > 100 µM | > 100 µM | > 100 µM | > 100 µM | > 100 µM | > 125 µM |  |  |  |  |  |  |  | 
13 | CCOC(=O)C1=C(C)NC(=O)NC1c1ccccc1Cl (centres undefined) | > 100 µM | > 100 µM | > 100 µM | > 100 µM | > 100 µM | > 100 µM | > 100 µM | > 100 µM | > 100 µM | > 100 µM | > 100 µM | 96 µM |  |  |  |  |  |  |  | 
14 | CCOC(=O)C1=C(C)NC(=O)NC1c1ccc(OC)cc1 (centres undefined) |  |  | > 100 µM |  |  |  |  | > 100 µM | > 100 µM |  |  |  |  |  |  |  |  |  |  | 
15 | CCOC(=O)C1=C(C)NC(=O)NC1c1ccc(N(C)C)cc1 (centres undefined) | 100 µM | > 100 µM | > 100 µM | > 100 µM | > 100 µM | > 100 µM | > 100 µM | > 100 µM | > 100 µM | > 100 µM | > 100 µM | > 125 µM |  |  |  |  |  |  |  | 
16 | COc1c(C)c2c(c(O)c1C/C=C(\C)CCC(=O)O)C(=O)OC2 [MYCOPHENOLIC ACID] | > 100 µM | 0.8 µM | 1.8 µM | 4 µM | > 250 µM | 20 µM | 4 µM |  |  |  |  |  |  |  |  |  |  |  |  | 
